In ChEMBL document CHEMBL4706730, “A Set of Highly Sensitive Sirtuin Fluorescence Probes for Screening Small-Molecular Sirtuin Defatty-Acylase Inhibitors” (ACS Med Chem Lett, 2021):
Active and inactive are the calls of the source. The rule behind the calls is not given here. Numbered stars: 1 amine (or outer) side, 2 acyl side, 3 side chain; on linkers, the order of the positions; unused ones are H or OH. Square brackets hold non-standard residues; d marks the D form. Peptide text beside a SMILES is read from it. * marks the point of attachment. Lys(thiomyristoyl) = CCCCCCCCCCCCCC(=S)NCCCC[C@H](N)C(=O)O; X1 = O=C(O)c1cc(NC(=S)*)ccc1-c1c2ccc(=O)cc-2oc2cc(O)ccc12; X2 = CN(CCC(=O)*)c1ccc(/N=N/c2ccc([N+](=O)[O-])cc2)cc1; Achc(trans-4) = O=C([C@H]1CC[C@H](N[*:1])CC1)[*:2]; X5 = O=C(Cc1ccc(/N=N/c2ccc(O)cc2)cc1)*

Columns and labels:
[1] = biological target: NAD-dependent protein deacylase sirtuin-6 (Homo sapiens) (UniProt Q8N6T7); experiment: Inhibition of 5-[[(1r,4r)-4-[[(1S)-4-amino-1-[[(1S,2R)-1-[[(1S)-2-[[(1S)-1-[[(1S)-1-[[(1S)-2-[[(1S,2R)-1-[[2-(carboxymethylamino)-2-oxoethyl]carbamoyl]-2-hydroxypropyl]amino]-1-(hydroxymethyl)-2-oxoethyl]carbamoyl]-5-[3-[N-methyl-4-[(4-nitrophenyl)azo]anilino]propanoylamino]pentyl]carbamoyl]-4-guanidinobutyl]amino]-1-methyl-2-oxoethyl]carbamoyl]-2-hydroxypropyl]carbamoyl]-4-oxobutyl]carbamoyl]cycl …
Target sequence in this assay (Q8N6T7 whole entry, looked up): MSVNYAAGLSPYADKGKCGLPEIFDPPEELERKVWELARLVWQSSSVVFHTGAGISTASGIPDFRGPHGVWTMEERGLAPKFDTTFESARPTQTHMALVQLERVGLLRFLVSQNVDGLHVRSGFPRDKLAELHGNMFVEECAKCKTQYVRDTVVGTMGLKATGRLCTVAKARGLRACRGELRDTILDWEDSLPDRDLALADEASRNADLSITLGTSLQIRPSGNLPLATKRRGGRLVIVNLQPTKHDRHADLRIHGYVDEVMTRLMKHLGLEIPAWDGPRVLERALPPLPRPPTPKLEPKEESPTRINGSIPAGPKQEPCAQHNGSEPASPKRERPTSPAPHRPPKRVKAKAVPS

[2] = biological target: T1, NAD-dependent protein deacetylase sirtuin-2 (Homo sapiens) (UniProt Q8IXJ6); experiment: (§1) Inhibition of 5-(3-((1r,4r)-4-((5S,8S,11S,14S,17S,20S,29S)-11-((1H-imidazol-4-yl)methyl)-1,33-diamino-5-carbamoyl-17-(4-(4-(4-((4-(dimethylamino)phenyl)diazenyl)phenyl)butanamido)butyl)-8,14-bis(3-guanidinopropyl)-20-methyl-7,10,13,16,19,22,25,28-octaoxo-6,9,12,15,18,21,24,27-octaazatritriacontan-29-ylcarbamoyl)cyclohexyl)thioureido)-2-(6-hydroxy-3-oxo-3H-xanthen-9-yl)benzoic acid binding to SIRT2 (unknown origin) at 10 uM measured after 2 hrs in presence of NAD+ by fluorometric method relative to control
T1 sequence (whole entry): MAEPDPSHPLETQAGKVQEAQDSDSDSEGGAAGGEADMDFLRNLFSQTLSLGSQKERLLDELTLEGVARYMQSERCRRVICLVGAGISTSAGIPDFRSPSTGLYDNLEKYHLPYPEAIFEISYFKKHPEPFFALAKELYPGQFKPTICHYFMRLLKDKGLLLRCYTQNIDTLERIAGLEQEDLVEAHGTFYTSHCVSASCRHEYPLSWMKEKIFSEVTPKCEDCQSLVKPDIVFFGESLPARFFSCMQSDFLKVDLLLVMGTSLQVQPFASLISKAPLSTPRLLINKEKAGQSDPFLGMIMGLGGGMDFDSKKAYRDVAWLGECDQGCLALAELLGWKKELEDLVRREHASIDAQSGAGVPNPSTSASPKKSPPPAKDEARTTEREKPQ
Method in brief: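 In the primary library screen, 384-well plates held SIRT2 with the Dabcyl-BH/H4K16 one-step FRET probe. Each compound was tested at 10 μM with 0.5% DMSO, and inhibition was taken from the fluorescence signal.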

[3] = biological target: T1, NAD-dependent protein deacetylase sirtuin-2 (Homo sapiens); experiment: Binding affinity to SIRT2 (unknown origin) assessed as increase in fluorescence intensity at 2.5 uM measured at 5 mins interval for 1 hr in presence of NAD+ by fluorometric method relative to control
Method in brief: (§2)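 Each FITC/quencher FRET peptide probe was incubated with recombinant SIRT1–7 in 96-well half-area plates at 37 °C for 1 h. The fluorescence increase is reported as a fold change, SIRT(+) signal over SIRT(−) signal, after 1 h.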

[4] = biological target: T2, NAD-dependent protein deacetylase sirtuin-7 (Homo sapiens) (UniProt Q9NRC8); experiment: Binding affinity to SIRT7 (unknown origin) assessed as increase in fluorescence intensity at 2.5 uM measured at 5 mins interval for 1 hr in presence of NAD+ by fluorometric method relative to control
T2 sequence (whole entry): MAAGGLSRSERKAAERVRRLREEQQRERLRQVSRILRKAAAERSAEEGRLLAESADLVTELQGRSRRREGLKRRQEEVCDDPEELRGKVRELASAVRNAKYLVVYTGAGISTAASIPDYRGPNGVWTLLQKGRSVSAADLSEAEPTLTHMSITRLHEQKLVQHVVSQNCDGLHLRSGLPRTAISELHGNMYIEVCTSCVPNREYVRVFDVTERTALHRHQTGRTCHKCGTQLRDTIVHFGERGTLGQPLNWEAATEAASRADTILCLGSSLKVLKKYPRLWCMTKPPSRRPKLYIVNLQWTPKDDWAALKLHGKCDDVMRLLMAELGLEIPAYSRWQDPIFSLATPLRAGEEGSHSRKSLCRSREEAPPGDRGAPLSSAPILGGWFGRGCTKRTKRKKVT
Method in brief: as §2

[5] = biological target: NAD-dependent protein deacylase sirtuin-6 (Homo sapiens) (UniProt Q8N6T7); experiment: Binding affinity to SIRT6 (unknown origin) assessed as increase in fluorescence intensity at 2.5 uM measured at 5 mins interval for 1 hr in presence of NAD+ by fluorometric method relative to control
Method in brief: as §2
Target sequence in this assay (Q8N6T7 whole entry): as the sequence (Q8N6T7 whole entry, looked up) above

[6] = biological target: T3, NAD-dependent protein deacetylase sirtuin-1 (Homo sapiens) (UniProt Q96EB6); experiment: Binding affinity to SIRT1 (unknown origin) assessed as increase in fluorescence intensity at 2.5 uM measured at 5 mins interval for 1 hr in presence of NAD+ by fluorometric method relative to control
T3 sequence (whole entry): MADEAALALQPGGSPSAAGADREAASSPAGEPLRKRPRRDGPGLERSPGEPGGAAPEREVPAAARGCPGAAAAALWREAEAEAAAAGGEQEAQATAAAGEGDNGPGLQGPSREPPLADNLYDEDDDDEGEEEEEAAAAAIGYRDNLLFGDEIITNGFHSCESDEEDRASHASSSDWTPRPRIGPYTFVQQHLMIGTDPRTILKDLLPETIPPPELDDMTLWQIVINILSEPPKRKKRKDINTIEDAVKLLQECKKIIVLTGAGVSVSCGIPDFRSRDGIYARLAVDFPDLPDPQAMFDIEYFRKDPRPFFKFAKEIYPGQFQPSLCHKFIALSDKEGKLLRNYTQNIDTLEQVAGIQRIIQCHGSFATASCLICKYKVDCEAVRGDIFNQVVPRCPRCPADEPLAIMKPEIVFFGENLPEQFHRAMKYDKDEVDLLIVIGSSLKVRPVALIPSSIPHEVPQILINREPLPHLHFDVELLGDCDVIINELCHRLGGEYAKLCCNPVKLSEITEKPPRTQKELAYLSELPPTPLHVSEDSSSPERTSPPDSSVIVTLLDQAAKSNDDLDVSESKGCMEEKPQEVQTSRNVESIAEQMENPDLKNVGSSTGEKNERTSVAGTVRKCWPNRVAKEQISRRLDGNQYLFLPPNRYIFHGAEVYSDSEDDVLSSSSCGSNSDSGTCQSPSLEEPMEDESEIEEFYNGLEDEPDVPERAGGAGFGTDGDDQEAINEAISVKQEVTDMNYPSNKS
Method in brief: as §2

[7] = biological target: T4, NAD-dependent protein deacetylase sirtuin-3, mitochondrial (Homo sapiens) (UniProt Q9NTG7); experiment: Binding affinity to SIRT3 (unknown origin) assessed as increase in fluorescence intensity at 2.5 uM measured at 5 mins interval for 1 hr in presence of NAD+ by fluorometric method relative to control
T4 sequence (whole entry): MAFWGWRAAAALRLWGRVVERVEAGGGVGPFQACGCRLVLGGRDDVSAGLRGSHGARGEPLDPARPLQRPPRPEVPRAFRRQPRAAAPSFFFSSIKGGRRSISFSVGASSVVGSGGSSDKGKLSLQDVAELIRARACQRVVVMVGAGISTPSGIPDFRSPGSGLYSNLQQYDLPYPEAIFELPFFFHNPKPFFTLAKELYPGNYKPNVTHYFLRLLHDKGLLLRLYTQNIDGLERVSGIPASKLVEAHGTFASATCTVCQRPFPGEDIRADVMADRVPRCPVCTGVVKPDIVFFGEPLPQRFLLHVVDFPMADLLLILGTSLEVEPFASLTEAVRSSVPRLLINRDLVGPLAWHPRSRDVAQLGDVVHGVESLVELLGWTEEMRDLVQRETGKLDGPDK
Method in brief: as §2

[8] = biological target: T5, NAD-dependent protein lipoamidase sirtuin-4, mitochondrial (Homo sapiens) (UniProt Q9Y6E7); experiment: Binding affinity to SIRT4 (unknown origin) assessed as increase in fluorescence intensity at 2.5 uM measured at 5 mins interval for 1 hr in presence of NAD+ by fluorometric method relative to control
T5 sequence (whole entry): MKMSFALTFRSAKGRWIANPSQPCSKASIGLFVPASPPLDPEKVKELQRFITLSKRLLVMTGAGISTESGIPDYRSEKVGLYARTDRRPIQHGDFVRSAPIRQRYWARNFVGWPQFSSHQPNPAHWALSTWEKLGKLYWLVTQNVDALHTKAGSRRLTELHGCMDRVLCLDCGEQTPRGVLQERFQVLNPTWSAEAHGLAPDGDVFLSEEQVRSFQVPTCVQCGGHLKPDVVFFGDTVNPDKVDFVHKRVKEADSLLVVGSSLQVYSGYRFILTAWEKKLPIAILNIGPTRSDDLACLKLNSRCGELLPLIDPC
Method in brief: as §2

[9] = biological target: NAD-dependent protein deacylase sirtuin-5, mitochondrial (Homo sapiens) (UniProt Q9NXA8); experiment: Binding affinity to SIRT5 (unknown origin) assessed as increase in fluorescence intensity at 2.5 uM measured at 5 mins interval for 1 hr in presence of NAD+ by fluorometric method relative to control
Chain of NAD-dependent protein deacylase sirtuin-5, mitochondrial (Homo sapiens) (Q9NXA8 37-310 limits assumed): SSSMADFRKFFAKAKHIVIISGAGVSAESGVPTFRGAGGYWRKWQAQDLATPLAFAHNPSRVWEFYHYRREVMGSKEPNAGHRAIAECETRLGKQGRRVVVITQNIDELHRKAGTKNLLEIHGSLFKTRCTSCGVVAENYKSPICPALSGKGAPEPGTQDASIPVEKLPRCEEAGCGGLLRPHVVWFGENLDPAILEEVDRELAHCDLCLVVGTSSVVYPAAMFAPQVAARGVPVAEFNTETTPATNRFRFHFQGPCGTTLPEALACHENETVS
Method in brief: as §2

[10] = biological target: T6, NAD-dependent protein deacetylase sirtuin-2 (Homo sapiens, UniProt Q8IXJ6); experiment: as §1, with “origin)” for “origin) at 10 uM”, “method” for “method relative to control”
T6 sequence (Q8IXJ6 whole entry): T1 sequence (whole entry)
Method in brief: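 The second screen used the same SIRT2 one-step FRET probe conditions, validated at 2.92 nM SIRT2. Compounds were tested over a range of concentrations to check dose-dependency, and the IC50 was derived from the dose–response curve.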

[11] = biological target: T1, NAD-dependent protein deacetylase sirtuin-2 (Homo sapiens); experiment: Binding affinity to SIRT2 (unknown origin) assessed as increase in fluorescence intensity at 2.92 to 8.75 nM measured at 5 mins interval for 4 hrs in presence of NAD+ by fluorometric method; conditions: dose 2.92-8.75 nM
[12] = biological target: T1, NAD-dependent protein deacetylase sirtuin-2 (Homo sapiens); experiment: Binding affinity to SIRT2 (unknown origin) assessed as increase in fluorescence intensity measured at 5 mins interval for 1 hr in presence of NAD+ by fluorometric method

Row | SMILES | fold change (FC) [3] | fold change (FC) [4] | fold change (FC) [5] | fold change (FC) [6] | fold change (FC) [8] | fold change (FC) [9] | other results
1 | CCCCCCCCCCCCCC(=S)NCCCC[C@H](NC(=O)[C@@H](NC(=O)[C@H](CCCNC(=N)N)NC(C)=O)[C@@H](C)CC)C(=O)N[C@@H](CCCNC(=N)N)C(=O)N[C@@H](Cc1ccc(O)cc1)C(N)=O (Ac-RI[Lys(thiomyristoyl)]RY-NH2) |  |  |  |  |  |  | IC50 [1]: 100 nM
2 | C=C(C)Cn1c(NCCO)nc2c1c(=O)[nH]c(=O)n2C |  |  |  |  |  |  | inhibition [2]: > 35%
3 | CN(CCC(=O)NCCCC[C@H](NC(=O)[C@H](Cc1ccccc1)NC(=O)[C@H](CO)NC(=O)[C@H](CCCCN)NC(=O)[C@H](CCCCN)NC(=O)[C@H]1CC[C@H](NC(=S)Nc2ccc(-c3c4ccc(=O)cc-4oc4cc(O)ccc34)c(C(=O)O)c2)CC1)C(=O)N[C@@H](CCC(=O)O)C(=O)N[C@@H](CCCNC(=N)N)C(=O)N[C@@H](CO)C(=O)N[C@@H](CO)C(N)=O)c1ccc(/N=N/c2ccc([N+](=O)[O-])cc2)cc1 (X1-[Achc(trans-4)]KKSFK(X2)ERSS-NH2) | 5.64 | 0.99 | 3.36 | 8.86 | 1.2 | 1.05 | fold change (FC) [7]: 26.2
4 | CC[C@H](C)[C@H](NC(=O)[C@H](CCCNC(=N)N)NC(C)=O)C(=O)N[C@@H](CCCCNC(=O)Cc1ccc(/N=N/c2ccc(O)cc2)cc1)C(=O)N[C@@H](CCCNC(=N)N)C(=O)N[C@@H](Cc1ccc(O)cc1)C(N)=O (Ac-RIK(X5)RY-NH2) |  |  |  |  |  |  | IC50 [10]: 7 nM
5 | O=C1CCCCC1C1(O)C(=O)Nc2ccccc21 (stereo unspecified) |  |  |  |  |  |  | inhibition [2]: > 35%
6 | CC[C@H](C)[C@H](NC(=O)[C@H](CCCNC(=N)N)NC(=O)[C@H](Cc1ccc(O)cc1)NC(=O)[C@H](CC(=O)O)NC(=O)[C@H]1CC[C@H](NC(=S)Nc2ccc(-c3c4ccc(=O)cc-4oc4cc(O)ccc34)c(C(=O)O)c2)CC1)C(=O)N[C@@H](CCCCNC(=O)CCN(C)c1ccc(/N=N/c2ccc([N+](=O)[O-])cc2)cc1)C(=O)N[C@@H](CCCNC(=N)N)C(=O)N[C@@H](Cc1ccc(O)cc1)C(=O)N[C@@H](Cc1c[nH]cn1)C(=O)N[C@H](C(N)=O)[C@@H](C)O (X1-[Achc(trans-4)]DYRIK(X2)RYHT-NH2) | 6.97 | 1.05 | 1.19 | 5.85 | 1.25 | 1.15 | fold change (FC) [7]: 26.7
7 | C[C@H](NC(=O)CNC(=O)CNC(=O)[C@H](CCCCN)NC(=O)[C@H]1CC[C@H](NC(=S)Nc2ccc(-c3c4ccc(=O)cc-4oc4cc(O)ccc34)c(C(=O)O)c2)CC1)C(=O)N[C@@H](CCCCNC(=O)CCCc1ccc(/N=N/c2ccc(N(C)C)cc2)cc1)C(=O)N[C@@H](CCCNC(=N)N)C(=O)N[C@@H](Cc1c[nH]cn1)C(=O)N[C@@H](CCCNC(=N)N)C(=O)N[C@@H](CCCCN)C(N)=O | 12 | 1 | 2.21 | 14.2 | 1.11 | 1.06 | Activity [11]: Active; Activity [12]: Dose-dependent effect
